# In PubChem BioAssay AID720702 (The Scripps Research Institute Molecular Screening Center, 2013):
# Hit rate of the full screen: of about 370,000 compounds, about 1,200 (0.32%) were called active.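 Rule for the calls: active = inhibition above the mean of all tested compounds plus 3 SD, set per campaign (cut at about 25% in these data); inactive = the rest.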 The list comes from a sample in which actives are over-represented; it also holds similar structures and randomly drawn compounds.
# Biological target: Tyrosyl-DNA phosphodiesterase 2 (Homo sapiens) (UniProt O95551)
# Experiment: human TDP2 enzyme inhibitors, primary screen, biochemical, epi absorbance, recombinant enzyme (AID 720702);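 note: 0% = DMSO with enzyme and 100% = buffer with substrate but no TDP2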
# Conditions: recombinant TDP2, T5PNP hydrolysis, p-nitrophenol absorbance 415 nm; at 12.8 µM; stronger effect = higher value
# How it was run: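 Test system: Human TDP2 enzyme | Reagent: 5 mM T5PNP | Compound dosing: 12.8 µM single point, 1% DMSO | Incubation: Enzyme reaction with compound for 2 h at 37 °C | Technique: p-Nitrophenol epi absorbance | Read-out: % inhibition relative to enzyme-containing and enzyme-free wells | Benchmarks: High control without enzyme, low control DMSO plus TDP2 | Replicates: Singlicate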
# Sequence of Tyrosyl-DNA phosphodiesterase 2 (Homo sapiens) (O95551 whole entry, looked up): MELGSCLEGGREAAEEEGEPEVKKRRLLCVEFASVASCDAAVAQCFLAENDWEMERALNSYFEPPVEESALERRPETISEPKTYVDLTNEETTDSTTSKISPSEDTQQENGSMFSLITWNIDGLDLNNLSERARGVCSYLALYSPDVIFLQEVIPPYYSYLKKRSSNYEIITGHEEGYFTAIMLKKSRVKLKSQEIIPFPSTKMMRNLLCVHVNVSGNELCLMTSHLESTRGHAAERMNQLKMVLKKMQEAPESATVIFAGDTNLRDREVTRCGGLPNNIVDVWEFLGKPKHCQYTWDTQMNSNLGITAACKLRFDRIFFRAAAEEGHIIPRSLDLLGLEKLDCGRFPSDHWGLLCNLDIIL
row,Compound,inhibition
1,COC(=O)[C@]12C[C@H](CC(=O)NCCCN3CCCC3=O)C(=O)N(CCc3ccc(OC)c(OC)c3)C1=C[C@H](COCc1ccccc1)O[C@@H]2C,5.78% (inactive)
2,COc1ccc(NC2=CC(=S)NC(C)(C)C2)cc1,-0.55% (inactive)
3,Cc1cc(OCC(=O)Nc2nccs2)c2c(C)c(C)c(=O)oc2c1,0.03% (inactive)
4,COc1ccc([N+](=O)[O-])cc1C1NN=C(c2cccc3ccccc23)S1 (stereo not drawn),3.04% (inactive)
5,COC(=O)C1CN(CCc2ccccc2)CCS(=O)(=O)N1Cc1cccc(Cl)c1 (stereo not drawn),6.91% (inactive)
6,O=C(OCC(=O)N1CCN(c2ccccc2)CC1)c1ccc([N+](=O)[O-])s1,31.9% (active)
7,O=C(COC(=O)Cc1c[nH]c2ccccc12)NCCc1ccccc1,24.9% (active)
8,COc1ccc(S(=O)(=O)N2CCOCC2)c(C)c1C,0.48% (inactive)
9,O=C(CSc1nnc2c(n1)[nH]c1ccccc12)NC1CCCCC1,-1.87% (inactive)
10,N#Cc1c(N2CCCCC2)nc(N)c2c(N)nc(SCC(=O)O)cc12,7.63% (inactive)
11,CCOC(=O)c1ccc(NC(=O)c2c(N)n(C)c(=O)[nH]c2=O)cc1,3.07% (inactive)
12,O=C(NC1CCC1)c1ccc(C#CC2CC2)cn1,4.08% (inactive)
13,CCCNC(=O)CCn1cc(-c2ccc(OC)cc2)nc1CCN,-1.08% (inactive)
14,O=S(=O)(Nc1ccc(O)c2ccccc12)c1ccc(OC(F)(F)F)cc1,46.3% (active)
15,COC(=O)[C@]12C[C@H](CC(=O)N3CCOCC3)C(=O)N(Cc3ccc(Cl)cc3Cl)C1=C[C@H](C(C)C)O[C@@H]2C1CC1,-1.98% (inactive)
16,COCCn1nnnc1C(c1ccccc1Cl)N1CCN(c2ccccc2OC)CC1 (stereo not drawn),-10.8% (inactive)
17,CC1Cc2nc(SCC(=O)Nc3ccccc3F)n(C)c(=O)c2S1 (stereo not drawn),9.78% (inactive)
18,N[C@@H](Cc1ccccc1)C(=O)N1CCC[C@@H]1C(=O)N1CCC2CCN(S(=O)(=O)c3ccccc3)CC21 (stereo partly drawn),2.14% (inactive)
19,O=C(NCc1ccccc1Cl)C1CCC(CNc2c(N3CCCCC3)c(=O)c2=O)CC1 (stereo not drawn),1.69% (inactive)
20,O=C(N[C@H](C(=O)N1CCC[C@H]1C(=O)NCCc1ccccc1Cl)c1ccccc1)c1ccccc1,3.26% (inactive)
21,O=C(Cn1cnc2ccccc2c1=O)NNC(=O)c1ccccc1F,4.65% (inactive)
22,COc1ccc(-c2[nH][nH]c(=O)c2NC(=O)c2ccc([N+](=O)[O-])cc2)cc1,19.5% (inactive)

row,Compound,inhibition
1,CCCCC1=CC2=CC(=O)C(C)(OC(=O)CC)C(=O)C2=CN1CCCOC(C)C (stereo not drawn),13.3% (inactive)
2,C=CCN=C1NC(c2ccccc2)C(C(=O)OC)=C(C)N1Cc1ccc(C(F)(F)F)cc1 (stereo not drawn),-7.84% (inactive)
3,CC1CCCCC1NC(=O)c1cc(=O)[nH]c2ccccc12 (stereo not drawn),6.87% (inactive)
4,Cc1cc(C)nc(NC(=S)N2CCN(c3ccc(C(F)(F)F)cn3)CC2)c1,-1.93% (inactive)
5,C=CCN1C(=O)[C@H](CC(=O)N2CCN(C(=O)OCC)CC2)[C@@]2(C(=O)OCC)CCCC=C12,4.51% (inactive)
6,Cc1cc(C)c(OCCN2CC(C)OC(C)C2)c(Br)c1 (stereo not drawn),30.7% (active)
7,Cc1ccc(Cl)cc1NC(=O)CN1CCN(S(=O)(=O)N2CCOCC2)CC1,27.6% (active)
8,NS(=O)(=O)c1ccc(CCNC(=O)c2nc(CS(=O)(=O)c3ccc(Cl)cc3)no2)cc1,-7.74% (inactive)
9,Oc1ccc(N=Cc2sc3ccccc3c2Cl)cc1,28.4% (active)
10,COc1ccccc1/C=N/N1CCN(Cc2ccccc2Cl)CC1,-9.24% (inactive)
11,Nc1ccc2nn(-c3ccc(Cl)cc3)nc2c1,30.9% (active)
12,COc1ccc(S(=O)(=O)/N=C2\C=C(NS(=O)(=O)c3ccccc3)C(=O)c3ccccc32)cc1,36.1% (active)
13,CCOc1ccc(C(CC(=O)O)NC(=O)C23CC4CC(CC(C4)C2)C3)cc1OC (stereo not drawn),0.7% (inactive)
14,Cc1cc(C)nc(SC2CCCCC2NS(=O)(=O)c2ccc(Cl)cc2)n1 (stereo not drawn),4.56% (inactive)
15,COc1cccc(Cn2cc(COC(=O)Nc3ccc(F)cc3)nn2)c1,4.69% (inactive)
16,O=C(NN1C(=O)C2C3C=CC(O3)C2C1=O)c1ccccc1 (stereo not drawn),-12.4% (inactive)
17,C/C(=N/O)c1ccc(N2C(=O)C3C4C=CC(C3C2=O)C2C3C(=O)N(c5ccc(/C(C)=N/O)cc5)C(=O)C3C42)cc1 (stereo not drawn),-7.03% (inactive)
18,CCOC(=O)c1ccc(NC(=O)C2CC(=O)Nc3nc4ccccc4n32)cc1 (stereo not drawn),-14.1% (inactive)
19,CCOC(=O)N1CCC(NC(=O)Cc2cn(C)c3ccccc23)CC1,-2.66% (inactive)
20,COc1cc(OC)cc(C(=O)OCC(=O)Nc2sccc2C(N)=O)c1,28.2% (active)
21,Cc1c(C)c(C)c(S(=O)(=O)N2CCC3(CC2)OCCO3)c(C)c1C,5.93% (inactive)
22,CC1CCCC(NC(=O)c2cc(-c3ccncc3)nc3ccccc23)C1C (stereo not drawn),68.1% (active)

row,Compound,inhibition
1,COC(=O)[C@@]12CCCCC3=C1N(CCC3)C(=O)[C@H]2CC(=O)NCc1cccc2ccccc12,15.1% (inactive)
2,CCCCc1c(O)nc2n(c1=O)CCS2,7.5% (inactive)
3,O=C(c1ccccc1)c1ccc(-c2ccccc2C(=O)NC2CCCCN(Cc3ccc(Cl)cc3)C2=O)cc1 (stereo not drawn),15.2% (inactive)
4,Nc1c(NCCc2ccccc2)c2ccccc2oc1=O,-16.4% (inactive)
5,C=CCN(C)CC#Cc1ccccc1,-6.66% (inactive)
6,COc1ccc(S[C@]2(C(=O)N(C)C)CC(=O)N(c3ccc(OC)cc3)[C@@H]2c2ccc(OC)cc2)cc1,-13.2% (inactive)
7,COc1ccc(-c2ccc3nnc(SCC(=O)Nc4ccc(NC(C)=O)cc4)n3n2)cc1,-3.62% (inactive)
8,CCSc1nnc(SCC(=O)NNC(=O)c2ccccc2F)s1,24.7% (active)
9,CCN(CC)CCCNC(=O)CCn1nc(-c2ccc(Cl)cc2)ccc1=O,-8.35% (inactive)
10,COc1ccccc1C1C(C#N)=C(N)Oc2c1c(-c1ccccc1)nn2-c1ccccc1 (stereo not drawn),68.7% (active)
11,O=C1CC[C@@]23CCCN2C(=O)CCC[C@H]3[C@H]1Cc1ccccc1,-5.11% (inactive)
12,COc1ccc2c(c1)C(C)=CC(C)(C)N2C(=O)CNCc1ccc2c(c1)OCO2,4.77% (inactive)
13,O=C(Nc1cccc2c1CCCC2)C1CCN(C(=O)NC2CCCCC2)CC1,1.74% (inactive)
14,CCSC(C)CC1C/C(=N/O)c2c(C)noc2C1 (stereo not drawn),4.33% (inactive)
15,CSc1nnc(-c2ccncc2)n1CCCN1CCCC1=O,3.44% (inactive)
16,Cc1cc(C)c(S(=O)(=O)NN=C2c3ccccc3[C@H]3Cc4csc[n+]4[C@@H]23)c(C)c1,25.7% (active)
17,C=CCN1C(=O)[C@@H](CC(=O)NCCCCc2ccccc2)[C@]2(C(=O)OCC)CCCCC/C=C/12,3.84% (inactive)
18,CCCCNC(=O)C(C)N(CCN(C)C)C(=O)CCCCCN1C(=O)NC(c2ccc(Cl)cc2)C(C(=O)OCc2ccccc2)=C1C (stereo not drawn),-0.25% (inactive)
19,COc1ccc(Cl)cc1NC(=O)CN1CCN(C(=O)N2CCOCC2)CC1,5.78% (inactive)
20,O/N=C(\C[n+]1ccccc1)c1ccc(Br)cc1,-4.49% (inactive)
21,Cc1ccsc1C(C(=O)NC1CCCCC1)N(C(=O)Cc1cccs1)C1CC1 (stereo not drawn),-13.4% (inactive)
22,COc1ccc2c(c1)C(C)=CC(C)(C)N2C(=O)Nc1ccccc1,41.9% (active)

row,Compound,inhibition
1,COc1ccccc1CN1CCN(Cc2cc(OC)c(OC)cc2OC)CC1,19% (inactive)
2,COCCNC(=O)c1ccc(S(=O)(=O)c2ccc(Cl)cc2)c(NC(C)=O)c1,27.5% (active)
3,CC1CN(CCOc2ccccc2[N+](=O)[O-])CC(C)O1 (stereo not drawn),14% (inactive)
4,CCOC(=O)c1ccc(Nc2cc3ccccc3c(=O)[nH]2)cc1,44.6% (active)
5,COc1ccc(N2CCN(CCNS(=O)(=O)c3ccc(Cl)s3)CC2)cc1,-1.58% (inactive)
6,O=C(Nc1nccs1)C1CCN(S(=O)(=O)c2ccc(Cl)c(C(F)(F)F)c2)CC1,1.48% (inactive)
7,CC[C@@H](CCC(=O)N(c1ccccc1)c1ccccc1)C1CC1,-0.32% (inactive)
8,CCOC(=O)c1cccc(NC(=O)CN(C)S(=O)(=O)c2ccc(-c3cocn3)s2)c1,-8.94% (inactive)
9,O=C(NC1CCCC1)C1CSCCS(=O)(=O)N1Cc1ccccc1 (stereo not drawn),7.85% (inactive)
10,Cc1ccc(CCNC(=O)C2CCN(S(=O)(=O)N3CCCC3)CC2)cc1,3.54% (inactive)
11,C=C(C)C#CC(Cc1ccccc1)N(CC1CC1)/C(N)=N/C(=O)OCc1ccccc1 (stereo not drawn),4.08% (inactive)
12,O=C1C(=O)N(Cc2ccc(-c3ccsc3)cc2)c2ccc(OC(F)(F)F)cc21,3.8% (inactive)
13,COc1cccc(NC(=O)C2C(c3ccccc3)C2(Cl)Cl)c1 (stereo not drawn),0.37% (inactive)
14,O=Cc1cn(-c2ccccc2)nc1-c1ccccn1,31.4% (active)
15,Cc1ccc(-n2c(COc3ccccc3)nnc2SCC(=O)Nc2ccc3c(c2)OCCO3)cc1,-5.97% (inactive)
16,CCCCNC(=O)C[C@H]1C[C@@]2(C(=O)OC)C(=C[C@H](COCc3ccccc3)O[C@@H]2C)N(Cc2ccc(Cl)cc2Cl)C1=O,-0.01% (inactive)
17,O=C(CCl)N(Cc1cccc([N+](=O)[O-])c1)c1cccc(Cl)c1,-6.43% (inactive)
18,O=C1c2ccccc2-c2ncnc3c(N4CCOCC4)cc(N4CCOCC4)c1c23,-13.8% (inactive)
19,CCN(CC)CCN1C(=O)C2C(C(=O)Nc3ccc(Br)cc3)C3C=CC2(O3)C1C(=O)NC1CCCCC1 (stereo not drawn),27.5% (active)
20,CN(C)c1ccc(C(CC(=O)O)C(=O)O)cc1 (stereo not drawn),-4.74% (inactive)
21,C=CCn1c(=S)sc2c(=O)[nH]c(C)nc21,0.69% (inactive)
22,COC1=C(N2CCOCC2)C(=O)c2ccccc2C1=O,36.8% (active)
